Legend:
[1] = Uncompetitive Inhibitory activity against Inosine-5'-monophosphate dehydrogenase using IMP as viable substrate
[2] = Cytotoxicity against P388 cells in culture; format: cell-based; settings: mouse, read-out: ID50 (the source's name)
How it was run: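 P388 cells in log-phase growth exposed in culture to each monophosphate or dinucleotide.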

[3] = Noncompetitive inhibitory activity against Inosine-5'-monophosphate dehydrogenase using NAD as viable substrate
[4] = Uncompetitive (mixed) inhibitory activity against Inosine-5'-monophosphate dehydrogenase using NAD as viable substrate
[5] = Noncompetitive Inhibitory activity against Inosine-5'-monophosphate dehydrogenase using IMP as viable substrate
[6] = Noncompetitive inhibitory activity against Inosine-5'-monophosphate dehydrogenase using NAD as viable substrate
[7] = Inhibitory activity against Inosine-5'-monophosphate dehydrogenase using NAD as viable substrate; Inactive.
[8] = Inhibitory activity against Inosine-5'-monophosphate dehydrogenase using IMP as viable substrate; Inactive.
[9] = Inhibitory activity against Inosine-5'-monophosphate dehydrogenase using IMP as viable substrate; Inactive
[10] = Inhibitory activity against Inosine-5'-monophosphate dehydrogenase using NAD as viable substrate; Inactive
[11] = Competitive Inhibitory activity against Inosine-5'-monophosphate dehydrogenase using IMP as viable substrate

Structure (SMILES)	Ki [1] [µM]	CC50 [2] [µM]	Ki [3] [µM]	Ki [5] [µM]	also measured
NC(=O)c1csc([C@H]2O[C@@H](COP(=O)(O)OP(=O)(O)OC[C@H]3O[C@@H](n4cnc5c(N)ncnc54)[C@H](O)[C@@H]3O)[C@H](O)[C@@H]2O)n1	0.13	7.5	0.24		
NC(=O)c1c[se]c([C@H]2O[C@@H](COP(=O)(O)OP(=O)(O)OC[C@H]3O[C@@H](c4nc(C(N)=O)c[se]4)[C@H](O)[C@@H]3O)[C@H](O)[C@@H]2O)n1	190	0.6			Ki [4]: 240 µM
NC(=O)c1csc([C@@H]2O[C@H](COP(=O)(O)O)[C@@H](O)[C@H]2O)n1		10		265	Ki [6]: 405 µM
NC(=O)c1c[se]c([C@@H]2O[C@H](COP(=O)(O)O)[C@@H](O)[C@H]2O)n1		1.4		170	Ki [6]: 470 µM
NC(=O)c1csc([C@H]2O[C@@H](COP(=O)(O)OP(=O)(O)OC[C@H]3O[C@@H](c4nc(C(N)=O)cs4)[C@H](O)[C@@H]3O)[C@H](O)[C@@H]2O)n1	140	4.6			Ki [4]: 370 µM
NC(=O)c1ncn([C@@H]2O[C@H](COP(=O)(O)O)[C@@H](O)[C@H]2O)c1N		> 220			Ki [7]: Not Active; Ki [8]: Not Active
NC(=O)c1c[se]c(C2O[C@@H](COP(=O)(O)OP(=O)(O)OC[C@H]3OC(n4cnc5c(N)ncnc54)[C@H](O)[C@@H]3O)[C@H](O)[C@@H]2O)n1 (stereo not given in full)	0.05	9.8	0.04		
NC(=O)c1ncn(C2O[C@H](COP(=O)(O)OP(=O)(O)OC[C@H]3OC(n4cnc5c(N)ncnc54)[C@H](O)[C@@H]3O)[C@H](O)[C@@H]2O)c1N (stereo not given in full)		78			Ki [9]: Not Active; Ki [10]: Not Active
NC(=O)c1ncn(C2O[C@H](COP(=O)(O)OP(=O)(O)OC[C@H]3OC(n4cnc5c(N)ncnc54)[C@H](O)[C@@H]3O)[C@H](O)[C@@H]2O)n1 (stereo not given in full)		40	235	148	
NC(=O)c1ncn([C@@H]2O[C@H](COP(=O)(O)O)[C@@H](O)[C@H]2O)n1 [RIBAVIRIN MONOPHOSPHATE]		65	2.24		Ki [11]: 4.18 µM

From ChEMBL document CHEMBL1122938, “Ribavirin, tiazofurin, and selenazofurin: mononucleotides and nicotinamide adenine dinucleotide analogues. Synthesis, structure, and interactions with IMP dehydrogenase” (J Med Chem, 1985)
